ChEMBL document CHEMBL5316332 (J Med Chem, 2023)
The source made the active and inactive calls. No cut-off for these calls is given here.

Key:
[1] = molecular target: T1, Bone morphogenetic protein receptor type-2 (Homo sapiens) (UniProt Q13873); assay: (§1) Inhibition of recombinant C-terminal 6His-tagged human BMPR2 (188 to 517 residues) expressed in Escherichia coli Rosetta assessed as apparent inhibition constant using ATP as substrate incubated for 30 mins by Morrison plot analysis
T1 sequence (whole entry): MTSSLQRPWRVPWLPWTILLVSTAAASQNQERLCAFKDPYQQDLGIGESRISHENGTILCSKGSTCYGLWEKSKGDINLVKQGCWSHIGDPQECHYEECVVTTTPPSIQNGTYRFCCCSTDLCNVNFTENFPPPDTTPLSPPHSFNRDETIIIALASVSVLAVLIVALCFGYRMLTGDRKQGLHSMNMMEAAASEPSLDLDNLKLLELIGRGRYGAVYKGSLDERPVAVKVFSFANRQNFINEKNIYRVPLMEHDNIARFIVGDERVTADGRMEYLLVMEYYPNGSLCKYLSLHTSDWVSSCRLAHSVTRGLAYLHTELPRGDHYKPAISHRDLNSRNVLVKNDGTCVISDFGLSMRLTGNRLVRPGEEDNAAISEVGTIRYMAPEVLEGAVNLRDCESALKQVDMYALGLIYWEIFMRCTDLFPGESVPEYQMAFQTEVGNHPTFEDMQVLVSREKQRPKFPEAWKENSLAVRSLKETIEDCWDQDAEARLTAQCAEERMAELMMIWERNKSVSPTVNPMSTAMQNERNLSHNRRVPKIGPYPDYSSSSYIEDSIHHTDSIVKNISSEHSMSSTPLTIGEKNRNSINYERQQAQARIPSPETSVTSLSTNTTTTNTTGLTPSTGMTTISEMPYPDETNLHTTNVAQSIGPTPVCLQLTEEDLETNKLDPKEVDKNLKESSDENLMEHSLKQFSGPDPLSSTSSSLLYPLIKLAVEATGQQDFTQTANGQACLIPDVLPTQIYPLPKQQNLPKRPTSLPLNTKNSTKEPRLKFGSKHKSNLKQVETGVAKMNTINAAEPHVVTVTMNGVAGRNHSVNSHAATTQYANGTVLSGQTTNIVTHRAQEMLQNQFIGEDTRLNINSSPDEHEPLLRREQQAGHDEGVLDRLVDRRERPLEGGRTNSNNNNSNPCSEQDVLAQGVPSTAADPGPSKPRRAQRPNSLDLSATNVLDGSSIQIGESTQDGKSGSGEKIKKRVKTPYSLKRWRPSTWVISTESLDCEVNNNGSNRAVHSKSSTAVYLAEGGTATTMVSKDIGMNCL
Summary of the method: (§2)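 Purified His-tagged BMPR2 kinase domain with no peptide substrate (intrinsic ATPase). 10 μM ATP, 0.02% Tween-20, kinase buffer, 50 μL, enzyme level optimized for initial-velocity conditions. 30 min at 30 °C. Leftover ATP read by Kinase-Glo luminescence, with no-kinase controls. Kiapp from a modified Morrison equation fitted to normalized fractional activity, assuming no specific inhibition mode.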

[2] = molecular target: T2, Bone morphogenetic protein receptor type-2 (Homo sapiens, UniProt Q13873); assay: as §1; conditions: read-out: Ki(app); summary of the method: as §2
T2 sequence (Q13873 whole entry): T1 sequence (whole entry)

[3] = Metabolic stability in mouse liver microsomes assessed as half life at 2 uM and mesured upto 60 mins in presence of NADPH by UHPLC-MS analysis; type: ADME, Microsome; conditions: for t1/2: microsomes, 1 h, 2 µM
[4] = Metabolic stability in human liver microsomes assessed as half life at 2 uM and mesured upto 60 mins in presence of NADPH by UHPLC-MS analysis; type: ADME, Microsome; conditions: for t1/2: microsomes, 1 h, 2 µM
[5] = Metabolic stability in mouse liver microsomes assessed as intrinsic clearance per mg of protein at 2 uM and mesured upto 60 mins in presence of NADPH by UHPLC-MS analysis; type: ADME, Microsome; conditions: for microsomal intrinsic clearance: microsomes, 1 h, 2 µM
[6] = Metabolic stability in human liver microsomes assessed as intrinsic clearance per mg of protein at 2 uM and mesured upto 60 mins in presence of NADPH by UHPLC-MS analysis; type: ADME, Microsome; conditions: for microsomal intrinsic clearance: microsomes, 1 h, 2 µM
[7] = molecular target: Receptor-interacting serine/threonine-protein kinase 2 (Homo sapiens, UniProt O43353); assay: Inhibition of RIPK2 (unknown origin) incubated for 30 mins in presence of [gamma33P]ATP by microplate reader analysis
TGF-beta receptor type-2 = TGF-beta receptor type-2 (Homo sapiens, UniProt P37173); assay: Inhibition of TGFBR2 (unknown origin) by LanthaScreen TR-FRET assay
Summary of the method: (§3)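 Outsourced SelectScreen profiling using a LanthaScreen TR-FRET binding format, in which a tight-binding tracer is displaced from the kinase.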

Activin receptor type-2A = Activin receptor type-2A (Homo sapiens, UniProt P27037); assay: Inhibition of ACVR2A (unknown origin) by LanthaScreen TR-FRET assay; summary of the method: as §3
Activin receptor type-2B = Activin receptor type-2B (Homo sapiens, UniProt Q13705); assay: Inhibition of ACVR2B (unknown origin) by LanthaScreen TR-FRET assay; summary of the method: as §3
[8] = Inhibition of BMP signalling pathway in BMP2-stimulated human HEK293T cells expressing BRE and luciferase reporter assessed as inhibition of luciferase transactivation by measuring BRE-reporter activity preincubated for 30 mins followed by BMP2 stimulation and measured after 6 hrs by Bright-GLO mediated luciferase assay; type: cell-based; conditions: HEK-293T
Summary of the method: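 293T cells stably carrying a BMP-responsive-element luciferase reporter, 2 × 10^4 per well, attached overnight in phenol-red-free DMEM with 2 mM glycine and 2% heat-inactivated FBS. Pretreated 30 min with inhibitor, then 5 ng/mL BMP2 for 6 h. Bright-Glo luminescence read; IC50 by nonlinear regression.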

HEK293T [9] = assay: Inhibition of BMP signalling pathway in BMP2-stimulated human HEK293T cells assessed as decrease in SMAD1 phosphorylation at 25 uM preincubated for 30 mins followed by BMP2 stimulation and measured after 15 mins by Western blot analysis; type: cell-based; conditions: time 45.0 min
Summary of the method: (§4)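 HEK293T cells, 3 × 10^5 per well, starved overnight in DMEM with 2 mM glycine and 2% heat-inactivated FBS. Pretreated 30 min with inhibitor, then 5 ng/mL BMP2 for 15 min. Lysed in M-PER with protease inhibitors. Western blot for pSMAD1/5, SMAD1, SMAD5 and GAPDH, quantified by densitometry.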

HEK293T [10] = assay: Inhibition of BMP signalling pathway in BMP2-stimulated human HEK293T cells assessed as decrease in SMAD5 phosphorylation at 25 uM preincubated for 30 mins followed by BMP2 stimulation and measured after 15 mins by Western blot analysis; type: cell-based; conditions: time 45.0 min; summary of the method: as §4
HUVEC [11] = assay: Inhibition of BMP signalling pathway in BMP9-stimulated human HUVEC cells assessed as decrease in SMAD1 phosphorylation at 25 uM preincubated for 30 mins followed by BMP2 stimulation and measured after 15 mins by Western blot analysis; type: cell-based; conditions: time 45.0 min
Summary of the method: (§5)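 HUVECs, about 3 × 10^5 per well, starved overnight in Kaighn's F-12 with 0.5% FBS and 30 μg/mL endothelial cell growth supplement. Pretreated 30 min with inhibitor, then stimulated with 0.5 ng/mL BMP9. Lysed in M-PER with protease and phosphatase inhibitors. Western blot for pSMAD1/5, SMAD1 and SMAD5, quantified by densitometry.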

HUVEC [12] = assay: Inhibition of BMP signalling pathway in BMP9-stimulated human HUVEC cells assessed as decrease in SMAD5 phosphorylation at 25 uM preincubated for 30 mins followed by BMP2 stimulation and measured after 15 mins by Western blot analysis; type: cell-based; conditions: time 45.0 min; summary of the method: as §5
[13] = liver microsomes, read-out: CLH

TGF-beta receptor type-2, sequence (P37173 whole entry): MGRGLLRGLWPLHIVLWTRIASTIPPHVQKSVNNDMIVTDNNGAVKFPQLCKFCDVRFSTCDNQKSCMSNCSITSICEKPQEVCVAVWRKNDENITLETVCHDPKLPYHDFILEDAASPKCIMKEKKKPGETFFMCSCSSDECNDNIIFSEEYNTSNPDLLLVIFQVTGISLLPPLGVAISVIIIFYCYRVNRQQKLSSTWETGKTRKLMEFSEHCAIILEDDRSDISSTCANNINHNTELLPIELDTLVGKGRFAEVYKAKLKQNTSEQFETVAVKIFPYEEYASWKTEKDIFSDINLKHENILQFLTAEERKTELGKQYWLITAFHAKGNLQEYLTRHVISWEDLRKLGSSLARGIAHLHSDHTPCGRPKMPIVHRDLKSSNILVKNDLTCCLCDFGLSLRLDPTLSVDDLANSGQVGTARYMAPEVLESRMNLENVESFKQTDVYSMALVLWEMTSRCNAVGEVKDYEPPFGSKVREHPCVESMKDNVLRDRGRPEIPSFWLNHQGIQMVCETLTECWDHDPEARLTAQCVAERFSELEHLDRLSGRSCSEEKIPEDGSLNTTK
Activin receptor type-2A, sequence (P27037 whole entry): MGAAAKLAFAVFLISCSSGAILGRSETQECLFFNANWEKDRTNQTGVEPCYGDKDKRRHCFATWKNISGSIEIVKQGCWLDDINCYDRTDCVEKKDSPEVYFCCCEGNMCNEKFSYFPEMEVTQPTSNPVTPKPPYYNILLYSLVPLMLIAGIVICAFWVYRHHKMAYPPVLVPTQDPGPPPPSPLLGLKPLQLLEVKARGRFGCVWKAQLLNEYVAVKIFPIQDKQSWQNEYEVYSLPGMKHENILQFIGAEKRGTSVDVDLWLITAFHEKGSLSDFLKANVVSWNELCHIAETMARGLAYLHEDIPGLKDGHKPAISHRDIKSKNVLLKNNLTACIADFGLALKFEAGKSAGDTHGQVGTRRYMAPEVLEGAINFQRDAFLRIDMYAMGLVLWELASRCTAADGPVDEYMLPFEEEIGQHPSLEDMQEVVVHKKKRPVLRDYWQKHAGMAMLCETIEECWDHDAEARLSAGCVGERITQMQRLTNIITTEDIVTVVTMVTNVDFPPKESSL
Receptor-interacting serine/threonine-protein kinase 2, sequence (O43353 whole entry): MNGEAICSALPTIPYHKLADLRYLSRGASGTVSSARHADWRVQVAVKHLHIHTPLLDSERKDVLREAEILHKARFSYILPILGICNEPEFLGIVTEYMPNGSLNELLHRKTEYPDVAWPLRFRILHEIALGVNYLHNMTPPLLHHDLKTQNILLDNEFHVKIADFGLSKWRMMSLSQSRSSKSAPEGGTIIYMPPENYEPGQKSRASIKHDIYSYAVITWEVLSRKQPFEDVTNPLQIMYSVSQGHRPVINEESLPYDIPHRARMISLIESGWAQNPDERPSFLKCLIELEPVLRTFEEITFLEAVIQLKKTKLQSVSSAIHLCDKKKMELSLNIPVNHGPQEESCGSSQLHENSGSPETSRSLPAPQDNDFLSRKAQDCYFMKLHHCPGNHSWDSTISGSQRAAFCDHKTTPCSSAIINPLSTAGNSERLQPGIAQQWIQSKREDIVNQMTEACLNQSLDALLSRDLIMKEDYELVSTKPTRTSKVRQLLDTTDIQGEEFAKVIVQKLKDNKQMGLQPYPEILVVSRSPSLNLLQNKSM
Activin receptor type-2B, sequence (Q13705 whole entry): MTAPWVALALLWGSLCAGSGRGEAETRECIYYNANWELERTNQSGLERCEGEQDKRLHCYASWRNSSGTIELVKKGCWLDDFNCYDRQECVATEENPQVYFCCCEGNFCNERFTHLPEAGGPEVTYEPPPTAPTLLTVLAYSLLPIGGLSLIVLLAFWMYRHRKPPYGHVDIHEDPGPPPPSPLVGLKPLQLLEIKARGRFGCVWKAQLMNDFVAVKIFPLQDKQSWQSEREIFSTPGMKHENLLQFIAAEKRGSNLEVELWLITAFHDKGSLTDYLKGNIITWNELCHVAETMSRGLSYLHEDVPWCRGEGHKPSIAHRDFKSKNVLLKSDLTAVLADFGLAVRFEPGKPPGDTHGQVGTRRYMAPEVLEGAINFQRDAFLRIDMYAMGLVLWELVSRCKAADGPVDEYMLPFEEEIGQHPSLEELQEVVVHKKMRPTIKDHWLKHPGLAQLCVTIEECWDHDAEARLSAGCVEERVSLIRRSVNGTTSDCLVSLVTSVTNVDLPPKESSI

## COc1cnc(Nc2ccccc2)nc1N1CCN(c2ccccc2)CC1
[1]
  inhibition: inactive

## COc1cnc(Nc2cccc(S(N)(=O)=O)c2)nc1N1CCN(c2ccccc2)C(C)C1 (stereo not drawn)
[2]
  Ki: 118 nM
[3]
  t1/2: 6 min
[4]
  t1/2: 60 min
[5]
  microsomal intrinsic clearance: 220 µL/min/mg
[6]
  microsomal intrinsic clearance: 23 µL/min/mg

## CNC(=O)c1ccc2nc(-c3ccc4cnccc4c3)n([C@@H]3CC[C@@H](C(=O)NC)C3)c2c1
[2]
  Ki: > 1000 nM

## NS(=O)(=O)c1cccc(Nc2ncc(F)c(N3CCN(c4ccccc4)C(=O)C3)n2)c1
[2]
  Ki: 236 nM

## c1ccc2c(-c3cnn4cc(-c5ccc(N6CCNCC6)cc5)cnc34)ccnc2c1
[7]
  IC50: 25 nM
TGF-beta receptor type-2
  IC50: 4.2 nM
Activin receptor type-2A
  IC50: 9.3 nM
Activin receptor type-2B
  IC50: 9.3 nM
[8]
  IC50: 82 nM
HEK293T [9]
  inhibition: Active
HEK293T [10]
  inhibition: Active
HUVEC [11]
  inhibition: Active
HUVEC [12]
  inhibition: Active

## CNC(=O)[C@@H]1CC[C@@H](n2c(-c3ccc4cnccc4c3)nc3ccc(C(=O)NCc4ccccc4)cc32)C1
[2]
  Ki: 39 nM

## Cc1nnc2n1-c1ccc(Cl)cc1C(c1ccccc1)=NC2 [ALPRAZOLAM]
[3]
  t1/2: 258 min
[4]
  t1/2: 620 min
[5]; [13]
  microsomal CLint at 2 µM: 5 µL/min/mg

## CNC(=O)[C@@H]1CC[C@@H](n2c(-c3cccc(Cl)c3)nc3ccc(C(=O)NCc4cccc(C(N)=O)c4)cc32)C1
[2]
  Ki: > 1000 nM

## Cn1c(-c2ccc3cnccc3c2)nc2ccc(C(=O)NCc3cccc(C(N)=O)c3)cc21
[2]
  Ki: 22 nM
[3]
  t1/2: 14 min
[4]
  t1/2: 69 min
[5]
  microsomal intrinsic clearance: 99 µL/min/mg
[6]
  microsomal intrinsic clearance: 20 µL/min/mg
[8]
  IC50: 29800 nM

## COc1cnc(Nc2cccc(S(N)(=O)=O)c2)nc1N1CCN(c2ccccc2)CC1C(F)(F)F (stereo not drawn)
[2]
  Ki: 430 nM

## CC(C)Oc1cnc(Nc2cccc(S(N)(=O)=O)c2)nc1N1CCN(c2ccccc2)C(=O)C1
[2]
  Ki: > 200 nM

## Cc1sc2c(c1C)C(c1ccc(Cl)cc1)=N[C@@H](CC(=O)OC(C)(C)C)c1nnc(C)n1-2
[4]
  t1/2: 14 min

## COc1cnc(Nc2cccc(S(N)(=O)=O)c2)nc1N1CC(F)(c2ccccc2)C1
[2]
  Ki: 18 nM
[3]
  t1/2: 21 min
[4]
  t1/2: 170 min
[5]
  microsomal intrinsic clearance: 65 µL/min/mg
[6]
  microsomal intrinsic clearance: 8 µL/min/mg

## COc1cnc(Nc2cccc(S(N)(=O)=O)c2)nc1N1CCN(c2ccccc2)CC1
[2]
  Ki: 40 nM
[3]
  t1/2: 12 min
[4]
  t1/2: 77 min
[5]
  microsomal intrinsic clearance: 120 µL/min/mg
[6]
  microsomal intrinsic clearance: 18 µL/min/mg
[8]
  IC50: 8720 nM
HEK293T [9]
  inhibition: Active
HEK293T [10]
  inhibition: Active
HUVEC [11]
  inhibition: Active
HUVEC [12]
  inhibition: Active

## COc1cnc(Nc2cccc(S(N)(=O)=O)c2)nc1N1CCN(c2ccccc2)CC12CC2
[2]
  Ki: 220 nM

## COc1cnc(Nc2cccc(S(N)(=O)=O)c2)nc1N1CC2CCC1CN2c1ccccc1 (stereo not drawn)
[2]
  Ki: 310 nM

## NS(=O)(=O)c1cccc(Nc2ncc(C(F)(F)F)c(N3CCN(c4ccccc4)C(=O)C3)n2)c1
[1]
  inhibition: inactive

## CNC(=O)[C@@H]1CC[C@@H](n2c(-c3cc(Cl)cc(Cl)c3)nc3ccc(C(=O)NCc4cccc(C(N)=O)c4)cc32)C1
[2]
  Ki: > 1000 nM

## COc1cnc(Nc2cccc(S(N)(=O)=O)c2)nc1N1CCNCC1
[2]
  Ki: 250 nM

## CCOc1cnc(Nc2cccc(S(N)(=O)=O)c2)nc1N1CCN(c2ccccc2)C(=O)C1
[2]
  Ki: 5 nM
[3]
  t1/2: 18 min
[4]
  t1/2: 73 min
[5]
  microsomal intrinsic clearance: 79 µL/min/mg
[6]
  microsomal intrinsic clearance: 19 µL/min/mg

## COc1cnc(Nc2cccc(S(N)(=O)=O)c2)nc1N1CC2CC1CN2c1ccccc1 (stereo not drawn)
[2]
  Ki: 930 nM

## NS(=O)(=O)c1cccc(Nc2ncc(OC(F)F)c(N3CCN(c4ccccc4)C(=O)C3)n2)c1
[2]
  Ki: > 200 nM

## COc1cnc(Nc2cccc(S(N)(=O)=O)c2)nc1N1CCN(c2ccccc2)CC1C (stereo not drawn)
[2]
  Ki: 88 nM
[3]
  t1/2: 6 min
[4]
  t1/2: 79 min
[5]
  microsomal intrinsic clearance: 233 µL/min/mg
[6]
  microsomal intrinsic clearance: 18 µL/min/mg

## COc1cnc(Nc2cccc(S(N)(=O)=O)c2)nc1N1CCN(c2ccccn2)CC1
[3]; liver microsomes
  half-life at 2 µM: 9 min
[4]; liver microsomes
  half-life at 2 µM: 43 min
[5]; [13]
  microsomal intrinsic clearance at 2 µM: 159 µL/min/mg
[6]; [13]
  microsomal intrinsic clearance at 2 µM: 32 µL/min/mg

## COc1cnc(Nc2cccc(S(N)(=O)=O)c2)nc1N1CC2CCC(C1)N2c1ccccc1
[2]
  Ki: 220 nM
